The record followed here is ChEMBL document CHEMBL5712072, “Epigenetic targeting of Hedgehog pathway transcriptional output through BET bromodomain inhibition” (Nat Med, 2014).

Activity calls are given as the source filed them. No cut-off for these calls is given here.

Assay [1] concerns Medulloblastoma cell. The assay is described as follows: Induction of apoptosis in human wildtype SMO expressing medulloblastoma cells assessed as early apoptotic cells by annexin-V/PI staining based flow cytometric analysis (reference value: 0.59%). In kind it is functional.
Assay [2] has as its target Bromodomain-containing protein 4 (Mus musculus) (UniProt Q9ESU6). The assay is described as follows: Inhibition of BRD4 in mouse Hh-Light2 cells assessed as Gli1 mRNA level by qRT-PCR analysis.
The target in assay [3] is Zinc finger protein GLI2 (Homo sapiens) (UniProt P10070). The assay is described as follows: Inhibition of human GLI2 expressed in Hh-Light2 cells assessed as reduction in Gli1 mRNA expression level by qRT-PCR analysis. The assay is classed as cell-based. In short, it runs like this: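 Hh-Light2 cells transiently transfected (Turbofect) with full-length murine HA-Gli2-FL or N-terminally truncated human Myc-GLI2-DN; drugs (1 uM JQ1, GDC-0449, LDE225 or SANT-1) added 24hr post-transfection; Gli1 mRNA by SYBR Green qRT-PCR; mean of triplicates ± SD.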

Assay [4] has as its system MEF. The assay is described as follows: Downregulation of Gli1 protein expression in Sufu-/- MEF cells by immunoblot analysis. The following applies: Mus musculus. The assay is classed as functional, cell-based. In short, it runs like this:
(§1)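 Sufu−/− MEFs exposed to DMSO or 1 uM of JQ1, GDC-0449, LDE225 or SANT-1; RIPA lysis 30min on ice, cleared 13000rpm 15min 4°C; SDS-PAGE immunoblot with anti-GLI1, β-tubulin as loading control.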

In assay [5] the test system is Medulloblastoma cell. The assay is described as follows: Antiproliferative activity against in […] medulloblastoma cells expressing SmoWT-MB cells from mouse assessed as cell proliferation by EdU analysis. The assay is classed as functional, cell-based. The method, boiled down:
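SmoWT-MB cells given 0.1uM GDC-0449 or LDE225 (or JQ1 1 uM); 10uM EdU added for final 6-8hrs; EdU+ cells detected by Click-iT flow cytometry or imaging, DAPI counterstain; proliferation index = EdU+/DAPI+ cells; group means ± SD.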

Assay [6] has as its system Medulloblastoma cell. The assay is described as follows: Induction of apoptosis in mouse wildtype SMO expressing medulloblastoma cells assessed as late apoptotic cells by annexin-V/PI staining based flow cytometric analysis (reference value: 2.5%).
Assay [7] has as its system Medulloblastoma cell. Put plainly: Antitumor activity in […] medulloblastoma cells expressing SmoD477G mutant […] in NSG mouse assessed as reduction in tumor growth at 100 mg/kg/day, po. The assay is classed as functional, organism-based.
Assay [8] concerns Medulloblastoma cell. Put plainly: Induction of apoptosis in mouse wildtype SMO expressing medulloblastoma cells assessed as necrotic cells by annexin-V/PI staining based flow cytometric analysis (reference value: 22%).
The test system of assay [9] is MEF. Put plainly: Downregulation of Gli transcription in Sufu-/- MEF cells by immunoblot analysis. The assay is classed as functional, cell-based. The following applies: Mus musculus. In short, it runs like this:
as §1

For assay [10], the system named is Medulloblastoma cell. The assay is described as follows: Antitumor activity in […] medulloblastoma expressing wildtype SMO […] in NSG mouse assessed as reduction in tumor growth at 100 mg/kg/day, po. The assay is classed as functional, organism-based. In short, it runs like this: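 Flank allografts: 2x10e6 SmoWT-MB cells per flank (both flanks) in 4-6 week NSG mice; randomized after engraftment to vehicle, GDC-0449 100 mg/kg PO qd or JQ1 50 mg/kg IP qd, dosed until euthanasia required; caliper tumor measurement; group means ± S.E.M.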

Assay [11] deals with Bromodomain-containing protein 4 (Mus musculus) (UniProt Q9ESU6). Put plainly: Inhibition of BRD4 in mouse Hh-Light2 cells assessed as inhibition in Gli1 protein level by immunoblot analysis.
Assay [12] concerns Medulloblastoma cell. Put plainly: Induction of apoptosis in human wildtype SMO expressing medulloblastoma cells assessed as viable cells by annexin-V/PI staining based flow cytometric analysis (reference value: 74.9%). The assay is classed as functional.
The test system of assay [13] is Basal cell carcinoma cell (Mus musculus). Put plainly: Antitumor activity in mouse basal cell carcinoma allografted in mouse assessed as reduction in tumor growth at 100 mg/kg/day, ip.

Zinc finger protein GLI2 (Homo sapiens), sequence (P10070 whole entry, the tested form may be a part): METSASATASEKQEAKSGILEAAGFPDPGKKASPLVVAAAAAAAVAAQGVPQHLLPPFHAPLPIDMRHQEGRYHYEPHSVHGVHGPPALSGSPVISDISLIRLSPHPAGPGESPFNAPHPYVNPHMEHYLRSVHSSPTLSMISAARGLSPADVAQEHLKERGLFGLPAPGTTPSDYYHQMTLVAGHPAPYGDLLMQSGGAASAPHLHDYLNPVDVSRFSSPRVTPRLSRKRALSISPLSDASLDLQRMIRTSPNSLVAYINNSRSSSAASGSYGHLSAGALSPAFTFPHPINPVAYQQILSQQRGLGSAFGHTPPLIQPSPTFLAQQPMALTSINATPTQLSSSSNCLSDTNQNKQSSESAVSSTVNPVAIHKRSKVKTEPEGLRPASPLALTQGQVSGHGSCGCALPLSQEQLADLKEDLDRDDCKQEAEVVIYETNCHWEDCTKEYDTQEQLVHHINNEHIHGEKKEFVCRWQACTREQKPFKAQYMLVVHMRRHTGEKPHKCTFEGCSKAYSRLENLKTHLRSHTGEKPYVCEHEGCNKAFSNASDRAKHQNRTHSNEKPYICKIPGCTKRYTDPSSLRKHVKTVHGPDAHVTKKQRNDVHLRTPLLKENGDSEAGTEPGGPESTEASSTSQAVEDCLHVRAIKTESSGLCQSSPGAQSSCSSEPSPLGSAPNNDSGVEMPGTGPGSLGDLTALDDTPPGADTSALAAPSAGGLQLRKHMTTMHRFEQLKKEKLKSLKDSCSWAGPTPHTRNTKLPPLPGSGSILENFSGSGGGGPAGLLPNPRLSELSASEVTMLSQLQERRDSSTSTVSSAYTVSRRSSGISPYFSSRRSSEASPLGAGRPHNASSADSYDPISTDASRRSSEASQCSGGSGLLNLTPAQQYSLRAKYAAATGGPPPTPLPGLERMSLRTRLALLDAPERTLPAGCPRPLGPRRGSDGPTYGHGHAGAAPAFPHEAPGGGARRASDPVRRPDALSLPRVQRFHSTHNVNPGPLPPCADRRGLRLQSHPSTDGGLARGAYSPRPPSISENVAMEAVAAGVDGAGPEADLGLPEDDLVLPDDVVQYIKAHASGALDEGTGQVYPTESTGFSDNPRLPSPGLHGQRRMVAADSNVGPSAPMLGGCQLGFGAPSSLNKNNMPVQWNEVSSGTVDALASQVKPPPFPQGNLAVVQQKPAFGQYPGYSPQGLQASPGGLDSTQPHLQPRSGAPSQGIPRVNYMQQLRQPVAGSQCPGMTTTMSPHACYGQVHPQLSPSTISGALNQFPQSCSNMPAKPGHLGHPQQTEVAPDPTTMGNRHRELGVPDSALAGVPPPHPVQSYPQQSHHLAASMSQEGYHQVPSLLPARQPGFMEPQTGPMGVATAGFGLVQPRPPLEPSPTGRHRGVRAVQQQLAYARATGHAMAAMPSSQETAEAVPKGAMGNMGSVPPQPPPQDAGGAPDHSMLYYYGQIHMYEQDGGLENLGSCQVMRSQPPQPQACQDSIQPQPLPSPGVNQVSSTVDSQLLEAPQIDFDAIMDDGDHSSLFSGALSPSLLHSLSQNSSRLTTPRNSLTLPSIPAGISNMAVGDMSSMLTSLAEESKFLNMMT

On to `CS(=O)(=O)c1ccc(C(=O)Nc2ccc(Cl)c(-c3ccccn3)c2)c(Cl)c1` [VISMODEGIB], for which the Activity in the assay with Medulloblastoma cell [1] stood at 1.01%; with Medulloblastoma cell [6], 6.98%; in the assay with Medulloblastoma cell [8], 51.2%; in the assay on Medulloblastoma cell [12] it was 40.8%. Further, the inhibition entry in assay [2] and in assay [11] was “Active” in each case. In assay [3], the inhibition result is “inactive”. Also, the outcome in the assay on MEF [4], with Medulloblastoma cell [7] and with MEF [9] was inactive. For the same molecule, the result with Medulloblastoma cell [5] and in the assay with Medulloblastoma cell [10] was Active.

Turning to `CNCc1ccc(C)c(NC(=O)c2ccc(Nc3nc(-c4ccccc4)c4ccccc4n3)cc2)c1`, the result in [13] was Active.
